Experimental data reported in the M2OR odorant receptor database.

What was measured:
Settings in all cases: stereoisomer not certain
OR6A2 (Homo sapiens) = OR6A2 (Homo sapiens) (UniProt O95222)
Summary of the method: (§1)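 Each receptor–molecule pair is labelled responsive or non-responsive (inactive) according to whether the original authors judged the measured signal statistically different from baseline. The data were taken from the main text and supplementary material of published papers and checked for typos and inconsistencies. Assay methods differed by source, with transient luciferase assays in mammalian cell lines being common.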

OR6A2 I50V = tested on: OR6A2 I50V
Sequence of OR6A2 I50V (as listed by the source, stated change not applied): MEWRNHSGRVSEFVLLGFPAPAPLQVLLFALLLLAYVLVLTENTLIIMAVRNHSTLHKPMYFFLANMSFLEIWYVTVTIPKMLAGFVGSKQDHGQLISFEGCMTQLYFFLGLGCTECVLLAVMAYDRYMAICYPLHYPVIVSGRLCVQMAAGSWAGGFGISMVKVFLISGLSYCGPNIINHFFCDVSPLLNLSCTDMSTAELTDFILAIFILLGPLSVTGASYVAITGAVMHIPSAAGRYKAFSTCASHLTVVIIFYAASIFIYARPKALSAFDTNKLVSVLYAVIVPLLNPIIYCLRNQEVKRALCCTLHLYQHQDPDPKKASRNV
Summary of the method: as §1

OR6B1 (Homo sapiens) = OR6B1 (Homo sapiens) (UniProt O95007)
Sequence of OR6B1 (Homo sapiens) (O95007 whole entry): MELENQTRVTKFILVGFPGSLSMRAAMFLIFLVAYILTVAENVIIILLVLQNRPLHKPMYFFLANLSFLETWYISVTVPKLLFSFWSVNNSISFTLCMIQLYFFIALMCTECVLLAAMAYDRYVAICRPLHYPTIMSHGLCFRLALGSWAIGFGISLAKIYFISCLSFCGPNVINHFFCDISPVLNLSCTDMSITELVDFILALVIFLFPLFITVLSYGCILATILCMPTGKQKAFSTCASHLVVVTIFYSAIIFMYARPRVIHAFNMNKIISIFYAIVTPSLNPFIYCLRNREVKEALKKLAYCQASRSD
Summary of the method: as §1

OR6B2 (Homo sapiens) = OR6B2 (Homo sapiens) (UniProt Q6IFH4)
Sequence of OR6B2 (Homo sapiens) (Q6IFH4 whole entry): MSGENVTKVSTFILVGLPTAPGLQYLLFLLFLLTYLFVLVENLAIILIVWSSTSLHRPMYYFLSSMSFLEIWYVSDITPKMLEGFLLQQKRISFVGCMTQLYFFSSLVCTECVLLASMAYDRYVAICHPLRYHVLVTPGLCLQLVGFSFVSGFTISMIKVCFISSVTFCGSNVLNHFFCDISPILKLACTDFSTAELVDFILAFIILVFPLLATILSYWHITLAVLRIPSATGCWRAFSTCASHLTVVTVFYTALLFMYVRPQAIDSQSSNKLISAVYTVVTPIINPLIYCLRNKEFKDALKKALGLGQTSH
Summary of the method: as §1

OR6B2 R122C C179R = tested on: OR6B2 R122C C179R
Summary of the method: as §1

OR6B3 (Homo sapiens) = OR6B3 (Homo sapiens) (UniProt Q8NGW1)
Sequence of OR6B3 (Homo sapiens) (Q8NGW1 whole entry): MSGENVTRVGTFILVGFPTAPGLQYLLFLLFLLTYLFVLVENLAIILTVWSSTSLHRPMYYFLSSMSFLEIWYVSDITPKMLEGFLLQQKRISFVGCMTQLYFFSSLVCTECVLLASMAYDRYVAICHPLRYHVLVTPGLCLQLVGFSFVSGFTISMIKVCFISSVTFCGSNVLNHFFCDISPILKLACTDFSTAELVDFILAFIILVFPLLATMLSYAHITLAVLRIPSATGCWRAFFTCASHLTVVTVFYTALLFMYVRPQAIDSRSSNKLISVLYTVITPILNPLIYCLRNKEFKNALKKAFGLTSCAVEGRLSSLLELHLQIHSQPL
Summary of the method: as §1

OR6B3 T48I R131C = tested on: OR6B3 T48I R131C
Summary of the method: as §1

OR6C1 (Homo sapiens) = OR6C1 (Homo sapiens) (UniProt Q96RD1)
Sequence of OR6C1 (Homo sapiens) (Q96RD1 whole entry): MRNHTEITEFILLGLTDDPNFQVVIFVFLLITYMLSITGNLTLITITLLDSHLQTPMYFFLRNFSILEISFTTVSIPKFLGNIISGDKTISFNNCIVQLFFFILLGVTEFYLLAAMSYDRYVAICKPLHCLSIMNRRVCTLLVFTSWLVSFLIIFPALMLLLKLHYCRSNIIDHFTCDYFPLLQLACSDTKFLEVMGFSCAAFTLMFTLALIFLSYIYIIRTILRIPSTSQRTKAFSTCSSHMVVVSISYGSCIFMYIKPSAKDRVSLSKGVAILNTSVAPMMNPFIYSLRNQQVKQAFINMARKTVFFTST
Summary of the method: as §1

OR6C1 C130Y H165D V246I = tested on: OR6C1 C130Y H165D V246I
Summary of the method: as §1

OR6C2 (Homo sapiens) = OR6C2 (Homo sapiens) (UniProt Q9NZP2)
Sequence of OR6C2 (Homo sapiens) (Q9NZP2 whole entry): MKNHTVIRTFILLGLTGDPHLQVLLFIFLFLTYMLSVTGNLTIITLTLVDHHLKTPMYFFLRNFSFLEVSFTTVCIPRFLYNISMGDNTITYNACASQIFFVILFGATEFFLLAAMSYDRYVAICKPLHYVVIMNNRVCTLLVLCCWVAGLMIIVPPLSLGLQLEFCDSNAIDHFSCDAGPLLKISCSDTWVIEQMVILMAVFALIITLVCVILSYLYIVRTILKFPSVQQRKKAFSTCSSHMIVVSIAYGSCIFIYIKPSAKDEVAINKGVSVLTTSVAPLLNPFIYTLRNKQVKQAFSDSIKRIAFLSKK
Summary of the method: as §1

OR6C3 (Homo sapiens) = OR6C3 (Homo sapiens) (UniProt Q9NZP0)
Sequence of OR6C3 (Homo sapiens) (Q9NZP0 whole entry): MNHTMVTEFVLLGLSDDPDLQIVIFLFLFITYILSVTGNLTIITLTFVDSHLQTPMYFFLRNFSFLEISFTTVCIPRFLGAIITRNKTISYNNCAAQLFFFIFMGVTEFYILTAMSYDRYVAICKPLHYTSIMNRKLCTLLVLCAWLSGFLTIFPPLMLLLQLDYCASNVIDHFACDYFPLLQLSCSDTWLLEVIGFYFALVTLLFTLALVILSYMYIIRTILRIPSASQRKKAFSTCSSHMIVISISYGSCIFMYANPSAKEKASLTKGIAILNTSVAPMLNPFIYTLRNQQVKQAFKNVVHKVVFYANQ
Summary of the method: as §1

OR6C4 (Homo sapiens) = OR6C4 (Homo sapiens) (UniProt Q8NGE1)
Sequence of OR6C4 (Homo sapiens) (Q8NGE1 whole entry): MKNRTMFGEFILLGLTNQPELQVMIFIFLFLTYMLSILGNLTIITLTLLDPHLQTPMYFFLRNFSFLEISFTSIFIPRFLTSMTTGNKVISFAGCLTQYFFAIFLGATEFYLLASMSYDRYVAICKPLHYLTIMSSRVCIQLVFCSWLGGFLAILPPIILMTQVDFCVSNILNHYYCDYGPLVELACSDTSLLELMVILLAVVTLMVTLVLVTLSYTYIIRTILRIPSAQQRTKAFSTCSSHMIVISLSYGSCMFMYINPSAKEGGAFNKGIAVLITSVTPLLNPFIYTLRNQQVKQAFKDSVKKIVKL
Summary of the method: as §1

OR6C4 = tested on: OR6C4
Sequence of OR6C4 (as listed by the source): as the sequence (Q8NGE1 whole entry) above, with I37V counted along it
Summary of the method: as §1

OR6C6 (Homo sapiens) = OR6C6 (Homo sapiens) (UniProt A6NF89)
Sequence of OR6C6 (Homo sapiens) (A6NF89 whole entry): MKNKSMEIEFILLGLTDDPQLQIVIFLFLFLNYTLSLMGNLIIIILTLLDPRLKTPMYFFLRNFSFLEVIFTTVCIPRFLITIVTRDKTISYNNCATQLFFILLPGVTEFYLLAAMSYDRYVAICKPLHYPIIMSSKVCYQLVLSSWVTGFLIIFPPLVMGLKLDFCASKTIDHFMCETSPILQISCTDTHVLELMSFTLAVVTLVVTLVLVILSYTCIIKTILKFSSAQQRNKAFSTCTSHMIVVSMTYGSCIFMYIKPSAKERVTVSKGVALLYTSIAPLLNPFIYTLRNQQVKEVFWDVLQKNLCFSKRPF
Summary of the method: as §1

OR6C6 M6I = tested on: OR6C6 M6I
Sequence of OR6C6 M6I (as listed by the source): as the sequence (A6NF89 whole entry) above, with M6I counted along it
Summary of the method: as §1

OR6C65 (Homo sapiens) = OR6C65 (Homo sapiens) (UniProt A6NJZ3)
Sequence of OR6C65 (Homo sapiens) (A6NJZ3 whole entry): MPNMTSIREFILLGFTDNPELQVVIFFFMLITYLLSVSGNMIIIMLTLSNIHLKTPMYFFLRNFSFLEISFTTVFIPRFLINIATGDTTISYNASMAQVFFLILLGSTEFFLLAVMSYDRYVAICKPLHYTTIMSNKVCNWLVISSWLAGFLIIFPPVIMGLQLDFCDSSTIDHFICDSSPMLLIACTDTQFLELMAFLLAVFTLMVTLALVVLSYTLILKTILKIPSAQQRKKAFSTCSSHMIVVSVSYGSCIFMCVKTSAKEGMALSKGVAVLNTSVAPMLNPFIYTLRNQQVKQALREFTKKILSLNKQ
Summary of the method: as §1

OR6C68 (Homo sapiens) = OR6C68 (Homo sapiens) (UniProt A6NDL8)
Sequence of OR6C68 (Homo sapiens) (A6NDL8 whole entry): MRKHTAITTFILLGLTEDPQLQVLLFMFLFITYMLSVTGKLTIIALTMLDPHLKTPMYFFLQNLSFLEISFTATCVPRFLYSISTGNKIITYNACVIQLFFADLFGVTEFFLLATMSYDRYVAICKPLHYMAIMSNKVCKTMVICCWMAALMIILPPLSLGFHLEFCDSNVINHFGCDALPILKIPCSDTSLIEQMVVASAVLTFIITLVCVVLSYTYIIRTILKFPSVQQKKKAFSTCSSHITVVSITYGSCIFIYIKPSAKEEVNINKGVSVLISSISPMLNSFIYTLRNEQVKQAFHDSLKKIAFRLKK
Summary of the method: as §1

OR6C70 (Homo sapiens) = OR6C70 (Homo sapiens) (UniProt A6NIJ9)
Sequence of OR6C70 (Homo sapiens) (A6NIJ9 whole entry): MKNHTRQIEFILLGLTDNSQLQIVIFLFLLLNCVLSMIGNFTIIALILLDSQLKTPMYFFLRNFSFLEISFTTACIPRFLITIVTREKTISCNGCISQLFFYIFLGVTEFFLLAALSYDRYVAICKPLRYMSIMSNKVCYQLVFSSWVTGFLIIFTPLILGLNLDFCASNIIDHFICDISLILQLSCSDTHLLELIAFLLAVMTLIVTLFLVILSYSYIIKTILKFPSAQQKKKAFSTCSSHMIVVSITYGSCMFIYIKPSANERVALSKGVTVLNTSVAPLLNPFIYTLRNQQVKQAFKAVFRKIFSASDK
Summary of the method: as §1

OR6C74 (Homo sapiens) = OR6C74 (Homo sapiens) (UniProt A6NCV1)
Sequence of OR6C74 (Homo sapiens) (A6NCV1 whole entry): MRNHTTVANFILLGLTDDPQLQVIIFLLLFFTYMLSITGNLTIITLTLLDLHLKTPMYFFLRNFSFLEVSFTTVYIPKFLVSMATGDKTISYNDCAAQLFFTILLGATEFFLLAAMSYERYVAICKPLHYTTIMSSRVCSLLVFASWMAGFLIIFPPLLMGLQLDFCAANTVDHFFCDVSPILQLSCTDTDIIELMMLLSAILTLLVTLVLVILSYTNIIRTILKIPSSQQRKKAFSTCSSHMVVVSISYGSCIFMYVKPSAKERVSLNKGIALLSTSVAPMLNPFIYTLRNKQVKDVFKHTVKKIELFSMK
Summary of the method: as §1

OR6C75 (Homo sapiens) = OR6C75 (Homo sapiens) (UniProt A6NL08)
Sequence of OR6C75 (Homo sapiens) (A6NL08 whole entry): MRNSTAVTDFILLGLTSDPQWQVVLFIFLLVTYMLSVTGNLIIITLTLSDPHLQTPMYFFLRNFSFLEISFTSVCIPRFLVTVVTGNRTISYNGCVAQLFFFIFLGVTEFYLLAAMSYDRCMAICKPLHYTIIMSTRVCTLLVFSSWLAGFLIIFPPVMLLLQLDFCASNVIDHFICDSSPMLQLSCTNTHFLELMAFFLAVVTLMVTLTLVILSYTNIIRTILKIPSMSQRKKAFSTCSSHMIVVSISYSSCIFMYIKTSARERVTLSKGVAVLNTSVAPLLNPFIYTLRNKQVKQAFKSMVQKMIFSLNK
Summary of the method: as §1

Measured: odorant receptor agonist call;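 note: active if original authors judged signal statistically different from baseline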

Sequence of OR6A2 (Homo sapiens) (O95222 whole entry): as the sequence (as listed by the source, stated change not applied) above, with V50I counted along it

C=CCOC(=O)Cc1ccccc1
inactive: all assays above

Cc1c([N+](=O)[O-])c(C)c([N+](=O)[O-])c(C(C)(C)C)c1[N+](=O)[O-]
not listed: OR6A2 I50V | OR6B2 R122C C179R | OR6B3 T48I R131C | OR6C1 C130Y H165D V246I | OR6C4 | OR6C6 M6I
inactive: all other assays above
